From ChEMBL document CHEMBL2380226, “Novel dual cyclooxygenase and lipoxygenase inhibitors targeting hyaluronan-CD44v6 pathway and inducing cytotoxicity in colon cancer cells” (Bioorg Med Chem, 2013)
Activity calls are given as the source filed them. No cut-off for these calls is given here.

How the values were obtained:
[1] = biological target: T1, Prostaglandin G/H synthase 1 (Ovis aries, UniProt P05979); test: Inhibition of ram seminal vesicle COX-1 using arachidonic acid as substrate assessed as production of PGF2alpha by enzyme immunoassay in presence of stannous chloride
T1 sequence (P05979 whole entry): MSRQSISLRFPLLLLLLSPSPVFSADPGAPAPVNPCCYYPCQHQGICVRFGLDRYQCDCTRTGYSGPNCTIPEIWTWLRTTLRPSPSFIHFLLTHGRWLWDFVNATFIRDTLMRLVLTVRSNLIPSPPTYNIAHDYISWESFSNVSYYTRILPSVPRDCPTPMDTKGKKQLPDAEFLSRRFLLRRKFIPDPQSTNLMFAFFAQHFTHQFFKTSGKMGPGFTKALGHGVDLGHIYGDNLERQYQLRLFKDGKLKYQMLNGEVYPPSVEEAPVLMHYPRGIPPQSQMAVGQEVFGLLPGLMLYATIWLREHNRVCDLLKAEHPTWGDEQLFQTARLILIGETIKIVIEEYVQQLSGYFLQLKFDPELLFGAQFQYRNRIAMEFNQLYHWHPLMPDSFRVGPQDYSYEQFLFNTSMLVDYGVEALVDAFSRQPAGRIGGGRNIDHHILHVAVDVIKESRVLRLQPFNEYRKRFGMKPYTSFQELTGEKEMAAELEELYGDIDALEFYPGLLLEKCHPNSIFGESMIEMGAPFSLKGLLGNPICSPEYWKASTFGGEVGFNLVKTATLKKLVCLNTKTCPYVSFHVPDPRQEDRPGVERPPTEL
In short: (§1)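 PGH2 formed by the enzyme is reduced with stannous chloride to PGF, which is quantified by competitive EIA. PGs compete with a PG-acetylcholinesterase tracer for PG antiserum, and the complex is captured on an anti-rabbit antibody-coated well. Ellman's reagent is developed and absorbance is read at 405 nm. Percent inhibition is taken against control incubations, and IC50 comes from the concentration-inhibition curve.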

[2] = biological target: T2, Prostaglandin G/H synthase 2 (Ovis aries, UniProt P79208); test: Inhibition of sheep placental COX-2 using arachidonic acid as substrate assessed as production of PGF2alpha by enzyme immunoassay in presence of stannous chloride; in short: as §1
T2 sequence (P79208 whole entry): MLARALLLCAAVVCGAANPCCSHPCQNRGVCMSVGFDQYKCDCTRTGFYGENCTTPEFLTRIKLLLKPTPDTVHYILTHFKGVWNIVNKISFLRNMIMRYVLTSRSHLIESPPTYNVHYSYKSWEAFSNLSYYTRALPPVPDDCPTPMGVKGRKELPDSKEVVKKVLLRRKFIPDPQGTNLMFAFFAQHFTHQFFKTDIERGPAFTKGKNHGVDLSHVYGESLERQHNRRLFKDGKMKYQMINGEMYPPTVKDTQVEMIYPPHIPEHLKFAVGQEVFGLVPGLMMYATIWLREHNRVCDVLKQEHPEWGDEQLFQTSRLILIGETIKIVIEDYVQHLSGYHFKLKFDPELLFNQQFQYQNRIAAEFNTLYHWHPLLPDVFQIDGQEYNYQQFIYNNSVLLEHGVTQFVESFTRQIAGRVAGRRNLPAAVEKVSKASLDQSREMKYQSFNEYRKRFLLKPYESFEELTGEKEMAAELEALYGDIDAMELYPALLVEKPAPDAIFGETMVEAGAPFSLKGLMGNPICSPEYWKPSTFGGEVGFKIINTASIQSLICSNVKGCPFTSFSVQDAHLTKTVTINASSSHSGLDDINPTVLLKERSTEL

[3] = Cytotoxicity against human HCA-7 cells assessed as decrease in cell survival after 18 hrs by MTS assay; format: functional, cell-based; settings: HCA-7, 18 h
In short: (§2)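 Cells were harvested, counted and seeded at 20 × 10^3 per well. After 18 h the medium was replaced with medium containing the agents. MTS/PMS reagent was freshly prepared at 2/0.92 mg/mL in DPBS and added in excess, then incubated at 5% CO2. Absorbance was read at 490 nm at 90 min, and cell-free blank absorbance was subtracted. IC50 is the concentration giving 50% inhibition of proliferation, reported as mean ± S.D. (three replicates of 4 independent analyses).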

[4] = Inhibition of potato 5-LOX using arachidonic acid as substrate assessed as production of hydroperoxides after 5 mins […]; set-up: species or system Solanum tuberosum
In short: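 Potato 5-LOX was tested with a commercial lipoxygenase screening kit that measures hydroperoxides. Compounds were dissolved in minimal DMSO and diluted in the supplied buffer. The reaction was started with arachidonic acid and shaken for 5 min. Chromogen was added, shaken for 5 min, and absorbance read at 500 nm. Percent inhibition was taken against control, and IC50 was derived from the concentration-inhibition curve from duplicate determinations.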

HCA-7 [5] = test: Cytotoxicity against human HCA-7 cells assessed as growth inhibition after 18 hrs by MTS assay; format: functional, cell-based; in short: as §2
[6] = Cytotoxicity against mouse APC10.1 cells assessed as decrease in cell survival after 18 hrs by MTS assay; format: functional, cell-based; in short: as §2
[7] = Inhibition of hyaluronan-induced CD44 antigen variant exon 6 activity in mouse APC10.1 cells expressing Has2 assessed as decrease in cell survival after 18 hrs by MTS assay; format: cell-based; in short: as §2
[8] = Inhibition of hyaluronan-induced CD44 antigen variant exon 6 activity in human HT-29 cells expressing Has2 assessed as decrease in cell survival after 18 hrs by MTS assay; format: cell-based; settings: HT-29, 18 h; in short: as §2
[9] = Inhibition of hyaluronan-induced CD44 antigen variant exon 6 activity in human HCA-7 cells expressing Has2 assessed as decrease in cell survival after 18 hrs by MTS assay; format: cell-based; settings: HCA-7, 18 h; in short: as §2
HT-29 [10] = test: Inhibition of hyaluronan-induced CD44 antigen variant exon 6 activity in human HT29 cells assessed as decrease in COX-2 expression at 10 uM; format: cell-based
HT-29 [11] = test: Inhibition of hyaluronan-induced CD44 antigen variant exon 6 activity in human HT29 cells assessed as decrease in 5-LOX expression at 10 uM; format: cell-based
Mus musculus [12] = species: Mus musculus; test: Inhibition of hyaluronan-induced CD44 antigen variant exon 6 activity in mouse APC10.1 cells assessed as cell growth inhibition after 18 hrs by MTS assay; format: cell-based; in short: as §2
HT-29 [13] = test: Cytotoxicity against human HT-29 cells assessed as growth inhibition after 18 hrs by MTS assay; format: functional, cell-based; in short: as §2
HT-29 [14] = test: Cytotoxicity against human HT-29 cells assessed as decrease in cell survival after 18 hrs by MTS assay; format: functional, cell-based; settings: HT-29, 18 h; in short: as §2
Ovis aries = species: Ovis aries; test: Selectivity ratio of IC50 for sheep placental COX-2 to IC50 for ram seminal vesicle COX-1; format: tissue-based
Mus musculus [15] = species: Mus musculus; test: Inhibition of hyaluronan-induced CD44 antigen variant exon 6 activity in mouse APC10.1 cells assessed as cell growth inhibition at 2 to 50 uM after 24 hrs by MTT assay; format: cell-based
In short: (§3)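 Cells were treated for 24 h at four concentrations in triplicate. MTT (stock 5 mg/ml in PBS, pH 7.2, filtered) was then added and incubated for 4 h at 37°C. Formazan was solubilized with 10% SDS in 0.01 N HCl, and absorbance was read at 570 nm to give viability.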

HCA-7 [16] = test: Cytotoxicity against human HCA-7 cells assessed as growth inhibition at 2 to 50 uM after 24 hrs by MTT assay; format: functional, cell-based; in short: as §3
HT-29 [17] = test: Cytotoxicity against human HT-29 cells assessed as growth inhibition at 2 to 50 uM after 24 hrs by MTT assay; format: functional, cell-based; in short: as §3
[18] = Cytotoxicity against rat IEC-6 cells assessed as growth inhibition at 2 to 50 uM after 24 hrs by MTT assay; format: cell-based; settings: iec-6, 24 h; in short: as §3
Mus musculus [19] = species: Mus musculus; test: Cytotoxicity against mouse APC10.1 cells expressing COX and LOX assessed as growth inhibition at 2 to 50 uM after 24 hrs by MTT assay; format: functional, cell-based; in short: as §3

Compound	IC50 [1]	IC50 [2]	IC50 [3]	IC50 [4]	growth inhibition (GI) (HCA-7 [5])	IC50 [6]	IC50 [7]	IC50 [8]	IC50 [9]	inhibition (HT-29 [10])	inhibition (HT-29 [11])	growth inhibition (GI) (Mus musculus [12])	growth inhibition (GI) (HT-29 [13])	IC50 (HT-29 [14])	Ratio IC50 (Ovis aries)	growth inhibition (GI) (Mus musculus [15])	growth inhibition (GI) (HCA-7 [16])	growth inhibition (GI) (HT-29 [17])	Activity [18]	growth inhibition (GI) (Mus musculus [19])
CC(C)(C)c1cc(/C=C2\SC(N)=NC2=O)cc(C(C)(C)C)c1O [DARBUFELONE]	35 µM	0.48 µM																		
CC(C)(C)C1=CC(=NNC(=O)c2ccncc2)C=C(C(C)(C)C)C1=O	55.7 µM	7.6 µM	12 µM	20 µM	Dose-dependent effect	8.9 µM	18.3 µM	5.4 µM	38.6 µM	Active	Active	Dose-dependent effect	Dose-dependent effect	15.2 µM	0.14					
CC(C)(C)c1cc(/C=C2\SC(=N)NC2=O)cc(C(C)(C)C)c1O [DARBUFELONE]				0.77 µM											0.014					
Cc1ccc(-c2cc(C(F)(F)F)nn2-c2ccc(S(N)(=O)=O)cc2)cc1 [CELECOXIB]			2 µM		Dose-dependent effect	4.2 µM	6 µM	18.3 µM	17.5 µM	Active	Active	Dose-dependent effect	Dose-dependent effect	3 µM						
CC(C)(C)C1=CC(=NNC(=O)c2ccccc2)C=C(C(C)(C)C)C1=O	14 µM	9.5 µM	12.5 µM	5.1 µM	Dose-dependent effect	20 µM	31 µM	38.5 µM	26.4 µM	Active	Active	Dose-dependent effect	Dose-dependent effect	15 µM	0.68					
CC(C)(C)C1=CC(=NNC(=O)c2cccnc2)C=C(C(C)(C)C)C1=O	48.6 µM	9.3 µM	6.5 µM		Dose-dependent effect	7.5 µM	12.2 µM	28.6 µM	34.5 µM	Active	Active	Dose-dependent effect	Dose-dependent effect	11 µM	0.19	Active	Active	Active	Non-toxic	Active
